Laboratory results from ChEMBL document CHEMBL1250467, “Design, synthesis, and anticonvulsant activity of new N-Mannich bases derived from spirosuccinimides and spirohydantoins” (Bioorg Med Chem, 2010).
Calls of active or inactive are those of the source. The calls are words filed in the database; no cut-off is given here.

Key:
Rattus norvegicus [1] = species on record: Rattus norvegicus; experiment: Protection index, ratio of TD50 for Sprague-Dawley rat by rotarod test to ED50 for Sprague-Dawley rat by maximal electroshock test; type: functional
Procedure, shortened: (§1)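 Male Sprague–Dawley rats dosed orally (0.5% methylcellulose/water suspension), groups of eight, tested at the previously estimated time of peak effect. Doses varied until at least three points lay in the 10–90% range of protection (MES, scPTZ) or minimal rotarod neurotoxicity. ED50/TD50 with 95% confidence intervals came from regression; PI = TD50/ED50.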

Rattus norvegicus [2] = experiment: Anticonvulsant activity in po dosed Sprague-Dawley rat assessed as protection against maximal electroshock-induced seizures; type: functional; procedure, shortened: as §1
Mus musculus [3] = experiment: Neurotoxicity in ip dosed CF1 albino mouse assessed as dose required to cause toxicity after 0.5 hrs by rotarod test; type: organism-based; conditions: in vivo
Procedure, shortened: (§2)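 Male CF-1 mice; compounds suspended in 0.5% methylcellulose/water and injected ip at 30, 100 and 300 mg/kg. MES, scPTZ (pentylenetetrazole 85 mg/kg sc at the test time) and rotarod neurotoxicity were scored at 0.5 and 4 h. Value is the lowest dose active or toxic in half or more of the animals; signs such as ataxia or tremor were recorded.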

Mus musculus [4] = experiment: Anticonvulsant activity in CF1 albino mouse assessed as protection against maximal electroshock-induced seizures at 300 mg/kg, ip after 0.5 hrs; type: functional, organism-based; set-up: dose 300 mg/kg; procedure, shortened: as §2
Mus musculus [5] = experiment: Neurotoxicity in ip dosed CF1 albino mouse assessed as dose required to cause toxicity after 4 hrs by rotarod test; type: organism-based; conditions: in vivo; procedure, shortened: as §2
Rattus norvegicus [6] = experiment: Anticonvulsant activity in po dosed Sprague-Dawley rat assessed as time required to peak protection against seizures; type: functional
Mus musculus [7] = experiment: Anticonvulsant activity in CF1 albino mouse assessed as protection against subcutaneous pentylenetetrazole-induced seizures at 300 mg/kg, ip after 4 hrs; type: functional, organism-based; set-up: dose 300 mg/kg; procedure, shortened: as §2
Rattus norvegicus [8] = experiment: Anticonvulsant activity in Sprague-Dawley rat assessed as protection against maximal electroshock-induced seizures at 30 mg/kg po after 0.5 hrs; type: functional
Procedure, shortened: (§3)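 Male Sprague–Dawley rats, four per group, given 30 mg/kg orally as a 0.5% methylcellulose/water suspension. MES protection scored at 0.25, 0.5, 1, 2 and 4 h after dosing, motor impairment checked in parallel; data are the number of the four rats protected.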

Mus musculus [9] = experiment: Anticonvulsant activity in CF1 albino mouse assessed as protection against subcutaneous pentylenetetrazole-induced seizures at 300 mg/kg, ip after 0.5 hrs; type: functional, organism-based; set-up: dose 300 mg/kg; procedure, shortened: as §2
Mus musculus [10] = experiment: Anticonvulsant activity in ip dosed CF1 albino mouse assessed as dose required to protect against maximal electroshock-induced seizures after 4 hrs; type: functional; procedure, shortened: as §2
Rattus norvegicus [11] = experiment: Anticonvulsant activity in Sprague-Dawley rat assessed as protection against maximal electroshock-induced seizures at 30 mg/kg po after 4 hrs; type: functional; procedure, shortened: as §3
Rattus norvegicus [12] = experiment: Anticonvulsant activity in Sprague-Dawley rat assessed as protection against maximal electroshock-induced seizures at 30 mg/kg po after 0.25 hrs; type: functional; procedure, shortened: as §3
Rattus norvegicus [13] = experiment: Anticonvulsant activity in Sprague-Dawley rat assessed as protection against maximal electroshock-induced seizures at 30 mg/kg po after 2 hrs; type: functional; procedure, shortened: as §3
Rattus norvegicus [14] = experiment: Anticonvulsant activity in Sprague-Dawley rat assessed as protection against maximal electroshock-induced seizures at 30 mg/kg po after 1 hr; type: functional; procedure, shortened: as §3
[15] = Displacement of [3H]batrachotoxin from neurotoxin site 2 of voltage-gated sodium channel in rat forebrain tissue
[16] = Neurotoxicity in po dosed Sprague-Dawley rat by rotarod test; type: toxicity, organism-based; conditions: in vivo; procedure, shortened: as §1
Mus musculus [17] = experiment: Anticonvulsant activity in CF1 albino mouse assessed as protection against maximal electroshock-induced seizures at 300 mg/kg, ip after 4 hrs; type: functional, organism-based; set-up: dose 300 mg/kg; procedure, shortened: as §2
Mus musculus [18] = experiment: Anticonvulsant activity in ip dosed CF1 albino mouse assessed as dose required to protect against maximal electroshock-induced seizures after 0.5 hrs; type: functional; procedure, shortened: as §2
Mus musculus [19] = experiment: Anticonvulsant activity in ip dosed CF1 albino mouse assessed as dose required to protect against subcutaneous pentylenetetrazole-induced seizures after 0.5 hrs; type: functional; procedure, shortened: as §2
Mus musculus [20] = experiment: Anticonvulsant activity in ip dosed CF1 albino mouse assessed as dose required to protect against subcutaneous pentylenetetrazole-induced seizures after 4 hrs; type: functional; procedure, shortened: as §2
Mus musculus [21] = experiment: Neurotoxicity in CF1 albino mouse at 300 mg/kg, ip after 4 hrs by rotarod test; type: toxicity, organism-based; set-up: dose 300 mg/kg, route intraperitoneal; conditions: in vivo; procedure, shortened: as §2
Rattus norvegicus [22] = experiment: Anticonvulsant activity in po dosed Sprague-Dawley rat assessed as protection against subcutaneous pentylenetetrazole-induced seizures; type: functional; procedure, shortened: as §1
Mus musculus [23] = experiment: Neurotoxicity in CF1 albino mouse at 300 mg/kg, ip after 0.5 hrs by rotarod test; type: toxicity, organism-based; set-up: dose 300 mg/kg, route intraperitoneal; conditions: in vivo; procedure, shortened: as §2
Rattus norvegicus [24] = experiment: Anticonvulsant activity in Sprague-Dawley rat assessed as protection against subcutaneous pentylenetetrazole-induced seizures at 50 mg/kg po after 0.25 hrs; type: functional, organism-based; set-up: dose 50 mg/kg
Procedure, shortened: (§4)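 Oral fixed dose of 50 mg/kg in male Sprague–Dawley rats (0.5% methylcellulose/water suspension), four rats per group. Pentylenetetrazole 70 mg/kg given sc at each test time (0.25, 0.5, 1, 2, 4 h); protection from clonic seizures counted per four rats, with motor impairment studied in parallel.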

Rattus norvegicus [25] = experiment: Anticonvulsant activity in Sprague-Dawley rat assessed as protection against subcutaneous pentylenetetrazole-induced seizures at 50 mg/kg po after 0.5 hrs; type: functional; procedure, shortened: as §4
Rattus norvegicus [26] = experiment: Anticonvulsant activity in Sprague-Dawley rat assessed as protection against subcutaneous pentylenetetrazole-induced seizures at 50 mg/kg po after 4 hrs; type: functional; procedure, shortened: as §4
Rattus norvegicus [27] = experiment: Anticonvulsant activity in Sprague-Dawley rat assessed as protection against subcutaneous pentylenetetrazole-induced seizures at 50 mg/kg po after 1 hr; type: functional; procedure, shortened: as §4
Rattus norvegicus [28] = experiment: Anticonvulsant activity in Sprague-Dawley rat assessed as protection against subcutaneous pentylenetetrazole-induced seizures at 50 mg/kg po after 2 hrs; type: functional; procedure, shortened: as §4
Mus musculus [29] = experiment: Anticonvulsant activity in CF1 albino mouse assessed as protection against electrically-induced seizure at 100 mg/kg, ip after 4 hrs by 6Hz psychomotor seizure test; type: functional
Procedure, shortened: (§5)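 Male CF-1 mice, compound suspended in 0.5% methylcellulose/water, given ip at 100 mg/kg; four mice per time point (0.25, 0.5, 1, 2, 4 h). Corneal stimulation with 0.2 ms monopolar rectangular pulses at 6 Hz for 3 s from a constant-current device, mice manually restrained. A mouse counted as protected if normal exploratory behaviour resumed within 10 s; motor impairment was noted alongside.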

Mus musculus [30] = experiment: Anticonvulsant activity in CF1 albino mouse assessed as protection against electrically-induced seizure at 100 mg/kg, ip after 0.5 hrs by 6Hz psychomotor seizure test; type: functional, organism-based; set-up: dose 100 mg/kg; procedure, shortened: as §5
Mus musculus [31] = experiment: Anticonvulsant activity in CF1 albino mouse assessed as protection against electrically-induced seizure at 100 mg/kg, ip after 1 hr by 6Hz psychomotor seizure test; type: functional; conditions: route intraperitoneal; procedure, shortened: as §5
Mus musculus [32] = experiment: Anticonvulsant activity in CF1 albino mouse assessed as protection against electrically-induced seizure at 100 mg/kg, ip after 0.25 hrs by 6Hz psychomotor seizure test; type: functional, organism-based; set-up: dose 100 mg/kg; procedure, shortened: as §5
Mus musculus [33] = experiment: Anticonvulsant activity in CF1 albino mouse assessed as protection against electrically-induced seizure at 100 mg/kg, ip after 2 hrs by 6Hz psychomotor seizure test; type: functional, organism-based; set-up: dose 100 mg/kg; procedure, shortened: as §5

SMILES	PI (Rattus norvegicus [1])	ED50 (Rattus norvegicus [2])	Activity (Mus musculus [3])	Activity (Mus musculus [4])	Activity (Mus musculus [5])	Activity (Mus musculus [7])	Activity (Mus musculus [9])	Activity (Mus musculus [10])	TD50 [16]	Activity (Mus musculus [17])	Activity (Mus musculus [18])	Activity (Mus musculus [21])	other results
O=C1CC2(CCc3ccccc3C2)C(=O)N1CCN1CCN(c2cccc(C(F)(F)F)c2)CC1 (centres undefined)	1.95	205 mg/kg											
O=C1NC2(CCc3ccccc3C2)C(=O)N1CN1CCN(c2ccccc2)CC1 (centres undefined)	>256.78	1.88 mg/kg	300 mg/kg	inactive	300 mg/kg	inactive	inactive	30 mg/kg	> 500 mg/kg				Time (Rattus norvegicus [6]): 6 h; Activity (Rattus norvegicus [8]): 50%; Activity (Rattus norvegicus [11]): 100%; Activity (Rattus norvegicus [12]): 25%; Activity (Rattus norvegicus [13]): 100%; Activity (Rattus norvegicus [14]): 50%; IC50 ([15]; read-out: IC50): 9.35 µM
O=C1CC2(CCc3ccccc3C2)C(=O)N1CN1CCN(c2ccccc2)CC1 (centres undefined)			100 mg/kg	inactive	300 mg/kg	inactive	inactive			inactive			
O=C1NC2(CCc3ccccc3C2)C(=O)N1CN1CCN(c2cccc(C(F)(F)F)c2)CC1 (centres undefined)			100 mg/kg		30 mg/kg	inactive	inactive	30 mg/kg			300 mg/kg		
O=C1NC2(CCc3ccccc3C2)C(=O)N1CN1CCN(c2ccc(F)cc2)CC1 (centres undefined)			30 mg/kg	inactive	30 mg/kg	inactive	inactive			inactive			
O=C1NC2(CCc3ccccc3C2)C(=O)N1CN1CCOCC1 (centres undefined)	>37.55	10.7 mg/kg	100 mg/kg					30 mg/kg	400 mg/kg		30 mg/kg	Non-toxic	Activity (Mus musculus [19]): 100 mg/kg; Time (Rattus norvegicus [6]): 6 h; Activity (Rattus norvegicus [8]): 25%; Activity (Mus musculus [20]): 100 mg/kg; Activity (Rattus norvegicus [11]): 100%; Activity (Rattus norvegicus [12]): inactive; Activity (Rattus norvegicus [13]): 75%; Activity (Rattus norvegicus [14]): 50%; IC50 [15]: Not Active; ED50 (Rattus norvegicus [22]): > 250 mg/kg
O=C1CC2(CCc3ccccc3C2)C(=O)N1CN1CCN(c2ccccc2F)CC1 (centres undefined)			300 mg/kg	inactive		inactive	inactive			inactive		Non-toxic	
CCC1(C)CC(=O)NC1=O (centres undefined) [ETHOSUXIMIDE]	>2.99	> 500 mg/kg		inactive					> 500 mg/kg	inactive		Non-toxic	Activity (Mus musculus [19]): 100 mg/kg; Activity (Mus musculus [23]): Non-toxic; Activity (Rattus norvegicus [24]): inactive; Activity (Mus musculus [20]): 300 mg/kg; Activity (Rattus norvegicus [25]): 50%; Activity (Rattus norvegicus [26]): inactive; Activity (Rattus norvegicus [27]): 25%; Activity (Rattus norvegicus [28]): 25%; ED50 (Rattus norvegicus [22]): 167 mg/kg
O=C1CC2(CCc3ccccc3C2)C(=O)N1CN1CCN(Cc2ccccc2)CC1 (centres undefined)						inactive	inactive	300 mg/kg			300 mg/kg	Non-toxic	Activity (Mus musculus [23]): Non-toxic; Activity (Mus musculus [29]): inactive; Activity (Mus musculus [30]): inactive; Activity (Mus musculus [31]): 25%; Activity (Mus musculus [32]): inactive; Activity (Mus musculus [33]): inactive
O=C1CC2(CCc3ccccc3C2)C(=O)N1CCN1CCN(c2cccc(Cl)c2)CC1 (centres undefined)	2.6	23 mg/kg											
O=C1NC(=O)C(c2ccccc2)(c2ccccc2)N1 [PHENYTOIN]	>3.6		100 mg/kg		100 mg/kg	inactive	inactive	30 mg/kg	> 100 mg/kg		30 mg/kg		Time (Rattus norvegicus [6]): 1 h; Activity (Rattus norvegicus [8]): 100%; Activity (Rattus norvegicus [11]): 75%; Activity (Rattus norvegicus [12]): 25%; Activity (Rattus norvegicus [13]): 75%; Activity (Rattus norvegicus [14]): 75%; IC50 ([15]; read-out: IC50): 40 µM; ED50 (Rattus norvegicus [22]): > 500 mg/kg
O=C1NC2(CCc3ccccc3C2)C(=O)N1CN1CCN(c2cccc(Cl)c2)CC1 (centres undefined)			30 mg/kg	inactive	30 mg/kg	inactive	inactive	100 mg/kg					
